A selection: hits, their analogues and other compounds. The true share with any hit is near 1.9%.
Insulin prom up: insulin promoter activators in MIN6 cells, imaging, high-content screening, mouse beta cells; MIN6 insulin promoter-GFP reporter; stronger effect = higher value; z-score at 5 µM; actives 0.3% (n = 190,000); AID 1625, 2009;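 active = z-score above 3 at 5 µM with at least 500 cells counted in the well; inconclusive = wells under 500 cells, flagged as cytotoxic or low count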
MT stabilize HCS: microtubule stabilizers in HeLa cells, primary screen, imaging, high-content imaging | HeLa tubulin immunostaining HCS, 24 h; share of cells brighter than vehicle mean+2SD | % tubulin-high responders, % at 10 µM | actives 0.83% (n = 200,000);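 active = plate Z-score above 3 for both tubulin-high and condensed-nucleus cell shares, with cell loss under 80%, at 10 µM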;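 also: anti alpha tubulin signal scored within the nucleus-defined area of each cell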
Autophagy mod: autophagy modulators in MEF cells, primary screen, imaging, high-content, MEF GFP-LC3. calls only at 10 µM (by protocol). actives 0.98% (n = 190,000). MEF GFP-LC3 puncta imaging; test concentration mostly 10 µM. AID 463193, 2010;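 active = percentage of spot-positive cells more than 3 SD above its plate mean, without a fluorescence outlier flag or 80% toxicity; inconclusive = no clear call, values can overlap the other calls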;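 also: spot-positive cell cutoff set from DMSO-treated cells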
b-catenin transl: modulators of beta-catenin nuclear translocation, primary screen, imaging, HeLa cells, immunofluorescence, high-content. nuclear translocation activity, % at 5 µM. actives 0.3% (n = 190,000). AID 1665, 2009;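 active = nuclear translocation activity above 50% at 5 µM, with a well cell count of 50 or more; inconclusive = wells under 50 cells across six images, flagged as toxic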;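 also: per-cell ratio of nuclear to cytoplasmic median beta-catenin stain intensity; plate controls were DMSO negative control for no effect and GSK-3 inhibitor IX positive control for full effect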
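Test system: human HeLa cells, native beta-catenin. Compound dosing: 5 µM primary single dose, 0.1% DMSO, 0.02–20 µM confirmation series. Incubation: compound exposure 24 h at 37°C. Detection: beta-catenin immunostaining with DAPI counterstain, 20x imaging, 6 fields/well. Read-out basis: Nuclear/cytoplasmic beta-catenin signal ratio, % activation.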
The depositor's hits bear a star.

Results for COc1cccc(-c2cc(C(=O)Nc3cc(OC)c(OC)c(OC)c3)no2)c1 ?
Insulin prom up: -0.34; MT stabilize HCS: 49*; Autophagy mod: inactive

What do the screens show for `C=CCn1c(SCc2nc3sc(C(=O)O)c(C)c3c(=O)[nH]2)nnc1-c1ccc(C(C)(C)C)cc1`?
Insulin prom up: 0.17; b-catenin transl: -2

What do the screens show for `COCCn1c(C(=O)N2CCCC2)cc2c1C[C@H]1CN(C(=O)c3ccccc3)[C@@](Cc3ccc(F)cc3)(C(=O)OC)[C@@H]21`?
Insulin prom up: -0.7; MT stabilize HCS: 2; Autophagy mod: inactive

How did O=C1N/C(=C\c2ccccc2)c2ccccc21 do in these assays?
Insulin prom up: -0.04; MT stabilize HCS: 20*; Autophagy mod: inactive; b-catenin transl: 1

How did COc1ccc(N(C(=O)c2ccco2)S(=O)(=O)c2ccccc2)cc1 do in these assays?
Insulin prom up: 0.31; MT stabilize HCS: 1; Autophagy mod: inactive

Results for CCSC1=C(C#N)C(c2ccc(C)o2)CC(=O)N1 (stereo not drawn) ?
Insulin prom up: -0.07; b-catenin transl: 0

Results for CC(C)C(=O)N1CCN(c2ccc(NC(=O)c3ccc([N+](=O)[O-])o3)cc2Cl)CC1 ?
Insulin prom up: 0.26; MT stabilize HCS: 53*; Autophagy mod: inactive; b-catenin transl: 7

Results for CCOC(=O)c1c(C)[nH]c(C(=O)OCC(=O)N2CCc3ccccc32)c1C ?
Insulin prom up: 0.62; MT stabilize HCS: 4; Autophagy mod: active; b-catenin transl: -4

Results for O=C1CCC(C(=O)N2CCCC(C(=O)c3ccc4c5c(cccc35)CC4)C2)=NN1 (stereo not drawn) ?
MT stabilize HCS: 33*; Autophagy mod: inactive; b-catenin transl: -1

Results for CCOc1ccc(C(CC(=O)O)NC(=O)C(Sc2ccccc2)c2ccccc2)cc1 (stereo not drawn) ?
MT stabilize HCS: 4; Autophagy mod: inactive; b-catenin transl: -2

Results for Fc1ccccc1NC(=S)N(CCN1CCCCC1)Cc1ccco1 ?
Insulin prom up: -0.27; MT stabilize HCS: 2; Autophagy mod: inactive

What do the screens show for `N#Cc1c(-c2ccccc2)cc(C2CC2)nc1SCC(=O)c1cccs1`?
Insulin prom up: 2.1; MT stabilize HCS: 6; Autophagy mod: active; b-catenin transl: 5

What do the screens show for `CCc1nnc(NC(=O)CSc2nc3cc4c(cc3cc2CC)OCCO4)s1`?
Insulin prom up: -0.16; MT stabilize HCS: 9; Autophagy mod: active; b-catenin transl: -2

Results for O=C1OCC2=C1C(c1ccc(F)cc1)c1cc3c(cc1N2)OCCO3 (stereo not drawn) ?
Insulin prom up: -0.39; MT stabilize HCS: 12; Autophagy mod: inactive; b-catenin transl: 78*

What do the screens show for `COc1cccc(NC(=O)CCc2nc(-c3ccccc3F)no2)c1`?
Insulin prom up: -0.29; MT stabilize HCS: 4; Autophagy mod: inactive; b-catenin transl: 0

Results for O=C(NNC(=S)NC(=O)c1sc2ccccc2c1Cl)c1ccc(Cl)cc1 ?
Insulin prom up: 0.22; MT stabilize HCS: 2; Autophagy mod: inactive; b-catenin transl: 5

What do the screens show for `Cc1ccc(C2=NN(C(=S)Nc3ccccc3)C(c3ccco3)C2)cc1` (stereo not drawn)?
Insulin prom up: -0.42; MT stabilize HCS: 2; Autophagy mod: inactive; b-catenin transl: -2

Results for COCCN(C(=O)CSc1ncc(C(F)(F)F)cc1Cl)c1c(N)n(Cc2ccccc2)c(=O)[nH]c1=O ?
Insulin prom up: 2.3; MT stabilize HCS: 4; Autophagy mod: inactive; b-catenin transl: 0

Results for COCCCN1C(=O)c2[nH]nc(-c3cc(C)cc(C)c3O)c2C1c1ccc(O)c(OC)c1 (stereo not drawn) ?
MT stabilize HCS: 4; Autophagy mod: inactive; b-catenin transl: -4

How did COc1ccc(C(CCN2CCCC(C)C2)c2c(OC)cc(OC)c3c2OC(=O)CC3c2cc(OC)c(OC)c(OC)c2)cc1 (stereo not drawn) do in these assays?
b-catenin transl: 1

What do the screens show for `O=C(N/N=C/c1cccc(Oc2ccccc2)c1)c1ccccc1Br`?
Insulin prom up: 0.27; MT stabilize HCS: 27*; Autophagy mod: inactive; b-catenin transl: 4

What do the screens show for `CCc1ccc2nc(NC(=O)c3cc(C)on3)sc2c1`?
Insulin prom up: 0.19; MT stabilize HCS: 38*; Autophagy mod: inactive; b-catenin transl: 36

How did Nc1cc(=O)[nH]n1C1CCCCC1 do in these assays?
Insulin prom up: 0.74; MT stabilize HCS: 2; Autophagy mod: active; b-catenin transl: -2

How did CCOC(=O)Nc1sc(C)nc1-c1ccccc1 do in these assays?
Insulin prom up: -0.06; MT stabilize HCS: 3; Autophagy mod: inactive; b-catenin transl: -5

Source: PubChem BioAssay
